The nature of data set [1]: Apparent passive permeability from apical to basolateral side in dog RRCK cells. The conditions noted are these: MDCK. The data set is classed as ADME, cell-based, Canis lupus familiaris, MDCKII-LE. The method, boiled down:
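Passive A→B permeability measured across RRCK cells, a low-transporter line isolated from MDCK cells.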

Data set [2] in a line: Oral bioavailability in rat at 5 mg/kg. The conditions noted are these: in vivo. In kind it is ADME, organism-based. In outline:
(§1)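 F from mean AUC0−∞ after single doses: rat 1 mg/kg iv and 5 mg/kg po (n = 3/dose, or iv n = 2); monkey 1 mg/kg iv and 30 mg/kg po, n = 2/dose.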

Data set [3] in a line: Ratio of unbound drug level in brain homogenate to plasma in rat at 1 mg/kg, sc. On the set-up: dose 1 mg/kg, route subcutaneous. In kind it is ADME, organism-based.
A short description of data set [4]: Volume of distribution at steady state in rat. The data set is classed as ADME, organism-based. Conditions: in vivo, read-out: Vdss.
The nature of data set [5]: Oral bioavailability in monkey at 30 mg/kg. In kind it is ADME, organism-based, Macaca mulatta. Conditions: rhesus monkey, in vivo. The method, boiled down: as §1
Data set [6] is described as follows: Ratio of unbound drug level in brain homogenate to plasma in rat at 1 mg/kg, sc after 4 hrs. In kind it is ADME, organism-based. On the set-up: dose 1 mg/kg, route subcutaneous. The method, boiled down:
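Rat neuropharmacokinetic study, single 1 mg/kg sc dose, n = 2 per time point. Ratio derived from AUC0−4 of unbound brain versus unbound plasma concentration. Unbound concentrations were corrected using the unbound fraction measured in brain homogenate and in plasma.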

Data set [7] in a line: Volume of distribution at steady state in monkey. The conditions noted are these: rhesus monkey, in vivo; read-out: Vdss. In kind it is ADME, organism-based, Macaca mulatta.

Results on 16 molecules are retold here after ChEMBL document CHEMBL3120085 (J Med Chem, 2014).

As for `CCN(CC)C(=O)c1nn(C)c2nc(OCc3ccccn3)cnc12`, the Papp A→B in data set [1] is 31.5 ×10⁻⁶ cm/s. In data set [2], this molecule registered a bioavailability of 35%. Besides, the Kp uu in data set [3] was determined as 0.51.

Turning to `Cn1nc(-c2ccccc2)c2ccc(OCc3ccccn3)nc21`, the Papp A→B in data set [1] turned out to be 0.78 ×10⁻⁶ cm/s.

In the case of `Cn1nc(-c2ccccn2)c2ccc(OCc3ccccn3)nc21`, the Papp A→B in data set [1] is 11.7 ×10⁻⁶ cm/s.

With `Cn1nc(-c2cccnc2)c2ccc(OCc3ccccn3)nc21`, the Papp A→B in data set [1] is 24.4 ×10⁻⁶ cm/s.

`Cn1nc(-c2cccnc2)c2ncc(OCc3ccccn3)nc21`: the Papp A→B in data set [1] amounted to 22.5 ×10⁻⁶ cm/s.

On to `Cc1cccnc1-c1nn(C)c2nc(OCc3ccccn3)cnc12`, for which the Papp A→B in data set [1] was 28.5 ×10⁻⁶ cm/s.

Consider `Cc1ccncc1-c1nn(C)c2nc(OCc3ccccn3)cnc12`, for which the Vd in data set [4] stood at 1.3 L/kg; in data set [7], 0.69 L/kg. For the same molecule, in data set [1], the apical-to-basolateral permeability (Papp A→B) amounted to 21 ×10⁻⁶ cm/s. Besides, the bioavailability in data set [5] is 67%; in data set [2], 28%. Besides, in data set [6], the Kp uu at 4 h was determined as 2.

For the molecule `Cn1nc(-c2cnccc2C(F)(F)F)c2ncc(OCc3ccccn3)nc21`, in data set [1], the Papp A→B is 21.4 ×10⁻⁶ cm/s.

`Cn1nc(-c2ncccc2OC(F)F)c2ncc(OCc3ccccn3)nc21`: in data set [1], the Papp A→B was 28.7 ×10⁻⁶ cm/s.

On to `Cc1c(Cl)cncc1-c1nn(C)c2nc(OCc3ccccn3)cnc12`, for which the Papp A→B in data set [1] amounted to 14.1 ×10⁻⁶ cm/s.

Take `Cc1ccnnc1-c1nn(C)c2nc(OCc3ccccn3)cnc12`: in data set [1], the Papp A→B amounted to 21.5 ×10⁻⁶ cm/s.

For the molecule `Cc1c(-c2nn(C)c3nc(OCc4ccccn4)cnc23)cnn1C`, the apical-to-basolateral permeability (Papp A→B) in data set [1] is 14.4 ×10⁻⁶ cm/s.

Turning to `CCn1nc(-c2cnccc2C)c2ncc(OCc3ccccn3)nc21`, in data set [1], the Papp A→B was determined as 13.8 ×10⁻⁶ cm/s.

Turning to `Cc1ccncc1-c1nn(C2CC2)c2nc(OCc3ccccn3)cnc12`, the Papp A→B in data set [1] was 19.6 ×10⁻⁶ cm/s.

On to `CCC(C)NC(=O)c1nn(C)c2nc(OCc3cccc(C)n3)ccc12` (stereo not given), for which the Papp A→B in data set [1] amounted to 19.8 ×10⁻⁶ cm/s.

Turning to `C[C@@H]1CCCN1C(=O)c1nn(C)c2nc(OCc3ccccn3)ccc12`, the Papp A→B in data set [1] worked out at 21 ×10⁻⁶ cm/s. For the same molecule, in data set [2], the bioavailability came to 0.4%. For the same molecule, the Kp uu in data set [3] came to 1.01.

By Papp A→B is commonly meant how fast a substance crosses the layer from the apical side. By bioavailability is commonly meant dose-corrected exposure relative to a reference, in per cent.
